Test results as given in ChEMBL document CHEMBL1128523, “Non-peptide fibrinogen receptor antagonists. 7. Design and synthesis of a potent, orally active fibrinogen receptor antagonist” (J Med Chem, 1995).
Blank lines part the entries; values can stand above or below the compound they belong to. Where a SMILES comes first, the peptide text is derived from it. Bridges are numbered along the chain shown (N, C = ends).

Columns and labels:
[1] = test system: Canis familiaris; test: Ex vivo antiplatelet activity was assessed following oral administration at a dose of 1 mg/kg to dogs in the presence of […] and 1 uM of epinephrine at 150 min; format: functional; settings: Canis lupus familiaris, 2.5 h
Outline: (§1)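 Four conscious mongrel dogs in slings, single oral 1.0 mg/kg crystalline solid in gelatin capsules; citrated venous blood (3.8% citrate) taken at baseline and 20–1440 min. PRP aggregation to ADP or collagen, each with 1 μM epinephrine, as % inhibition vs baseline. Mean ± SEM, n = 4.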

[2] = organism: Homo sapiens; test: In vitro concentration required to inhibit the rate of human platelet aggregation (in platelet rich plasma) by 50% was determined in presence of 0.5 U/mL of thrombin and 1 mM GPRP; format: functional
Outline: (§2)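 PRP from blood spun at 150g for 5 min, count set to 200 000 cells/mm3 with PPP; 300 μL held 3 min at 37 °C before agonist. Aggregation read as % change in light transmission, PPP = 100%; inhibition relative to baseline response. Mean ± SE, n = 3–7.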

[3] = organism: Homo sapiens; test: In vitro concentration required to inhibit the rate of human platelet aggregation (in platelet rich plasma) by 50% was determined in presence of 10 uM of epinephrine; format: functional; outline: as §2
[4] = In vitro concentration required to inhibit the rate of chimp platelet aggregation (in platelet rich plasma) by 50% was determined in presence of 10 ug/mL of collagen; format: functional; settings: Pan troglodytes; outline: as §2
[5] = organism: Canis familiaris; test: Whole blood platelet count was determined in 10e3/uL; format: functional, Canis lupus familiaris
Outline: (§3)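 Dogs given 1.0 mg/kg orally by capsule (n = 4); 1 mL citrated venous blood per time point (baseline to 1440 min) counted on an automated hematology analyzer; reported as 10^3/μL and Δ% from baseline, mean ± SEM.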

[6] = test system: Canis familiaris; test: Ex vivo antiplatelet activity was assessed following oral administration at a dose of 1 mg/kg to dogs in the presence of 10 uM of ADP and 1 uM of epinephrine at 70 min; format: functional; settings: Canis lupus familiaris; outline: as §1
[7] = organism: Canis familiaris; test: In vitro concentration required to inhibit the rate of dog platelet aggregation (in platelet rich plasma) by 50% was determined in presence of 10 uM of ADP and 1 uM of epinephrine; format: functional; settings: Canis lupus familiaris; outline: as §2
[8] = test system: Canis familiaris; test: Ex vivo antiplatelet activity was assessed following oral administration at a dose of 1 mg/kg to dogs in the presence of 10 uM of ADP and 1 uM of epinephrine at 1440 min; format: functional; settings: Canis lupus familiaris, 24 h; outline: as §1
[9] = organism: Homo sapiens; test: In vitro concentration required to inhibit the rate of human platelet aggregation (in platelet rich plasma) by 50% was determined in presence of 10 ug/mL of collagen; format: functional; outline: as §2
[10] = test system: Canis familiaris; test: Ex vivo antiplatelet activity was assessed following oral administration at a dose of 1 mg/kg to dogs in the presence of […] and 1 uM of epinephrine at 20 min; format: functional; settings: Canis lupus familiaris; outline: as §1
[11] = test system: Canis familiaris; test: Ex vivo antiplatelet activity was assessed following oral administration at a dose of 1 mg/kg to dogs in the presence of 10 uM of ADP and 1 uM of epinephrine at 350 min; format: functional; settings: Canis lupus familiaris; outline: as §1
[12] = test system: Canis familiaris; test: Ex vivo antiplatelet activity was assessed following oral administration at a dose of 1 mg/kg to dogs in the presence of 10 uM of ADP and 1 uM of epinephrine at 150 min; format: functional; settings: Canis lupus familiaris, 2.5 h; outline: as §1
[13] = test system: Canis familiaris; test: Ex vivo antiplatelet activity was assessed following oral administration at a dose of 1 mg/kg to dogs in the presence of 10 uM of ADP and 1 uM of epinephrine at 40 min; format: functional; settings: Canis lupus familiaris; outline: as §1
[14] = organism: Homo sapiens; test: In vitro concentration required to inhibit the rate of human platelet aggregation (in platelet rich plasma) by 50% was determined in presence of 10 uM of ADP; format: functional; outline: as §2
[15] = In vitro concentration required to inhibit the rate of chimp platelet aggregation (in platelet rich plasma) by 50% was determined in presence of 20 uM of ADP; format: functional; settings: Pan troglodytes; outline: as §2
[16] = test system: Canis familiaris; test: Ex vivo antiplatelet activity was assessed following oral administration at a dose of 1 mg/kg to dogs in the presence of […] and 1 uM of epinephrine at 1440 min; format: functional; settings: Canis lupus familiaris, 24 h; outline: as §1
[17] = test system: Canis familiaris; test: Ex vivo antiplatelet activity was assessed following oral administration at a dose of 1 mg/kg to dogs in the presence of 10 uM of ADP and 1 uM of epinephrine at 250 min; format: functional; settings: Canis lupus familiaris; outline: as §1
[18] = test system: Canis familiaris; test: Ex vivo antiplatelet activity was assessed following oral administration at a dose of 1 mg/kg to dogs in the presence of 10 uM of collagen and 1 uM of epinephrine at 350 min; format: functional; settings: Canis lupus familiaris; outline: as §1
[19] = test system: Canis familiaris; test: Ex vivo antiplatelet activity was assessed following oral administration at a dose of 1 mg/kg to dogs in the presence of […] and 1 uM of epinephrine at 300 min; format: functional; settings: Canis lupus familiaris, 5 h; outline: as §1
[20] = test system: Canis familiaris; test: Ex vivo antiplatelet activity was assessed following oral administration at a dose of 1 mg/kg to dogs in the presence of 10 uM of collagen and 1 uM of epinephrine at 480 min; format: functional; settings: Canis lupus familiaris, 8 h; outline: as §1
[21] = test system: Canis familiaris; test: Ex vivo antiplatelet activity was assessed following oral administration at a dose of 1 mg/kg to dogs in the presence of 10 uM of ADP and 1 uM of epinephrine at 90 min; format: functional; settings: Canis lupus familiaris, 1.5 h; outline: as §1
[22] = test system: Canis familiaris; test: Ex vivo antiplatelet activity was assessed following oral administration at a dose of 1 mg/kg to dogs in the presence of […] and 1 uM of epinephrine at 200 min; format: functional; settings: Canis lupus familiaris; outline: as §1
[23] = test system: Canis familiaris; test: Ex vivo antiplatelet activity was assessed following oral administration at a dose of 1 mg/kg to dogs in the presence of 10 uM of collagen and 1 uM of epinephrine at 90 min; format: functional; settings: Canis lupus familiaris, 1.5 h; outline: as §1
[24] = test system: Canis familiaris; test: Ex vivo antiplatelet activity was assessed following oral administration at a dose of 1 mg/kg to dogs in the presence of […] and 1 uM of epinephrine at 70 min; format: functional; settings: Canis lupus familiaris; outline: as §1
[25] = test system: Canis familiaris; test: Ex vivo antiplatelet activity was assessed following oral administration at a dose of 1 mg/kg to dogs in the presence of 10 uM of ADP and 1 uM of epinephrine at 300 min; format: functional; settings: Canis lupus familiaris, 5 h; outline: as §1
[26] = organism: Homo sapiens; test: Concentration required to inhibit the rate of platelet aggregation by 50% was determined with human gel filtered platelets (GFP); format: functional
Outline: (§4)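 Light-transmittance aggregometry at 37 °C on human gel-filtered platelets (2 × 10^8 platelets/mL) with 0.1 mg/mL human fibrinogen and 1 mM CaCl2; 10 μM ADP added last to start aggregation.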

[27] = test system: Canis familiaris; test: Ex vivo antiplatelet activity was assessed following oral administration at a dose of 1 mg/kg to dogs in the presence of 10 uM of collagen and 1 uM of epinephrine at 40 min; format: functional; settings: Canis lupus familiaris; outline: as §1
[28] = test system: Canis familiaris; test: Ex vivo antiplatelet activity was assessed following oral administration at a dose of 1 mg/kg to dogs in the presence of 10 uM of ADP and 1 uM of epinephrine at 0 min; format: functional; settings: Canis lupus familiaris, 0 h; outline: as §1
[29] = organism: Canis familiaris; test: Whole blood platelet count was determined as delta% from baseline; format: functional, Canis lupus familiaris; outline: as §3
[30] = organism: Homo sapiens; test: Concentration required to inhibit platelet aggregation by 50%; format: functional; outline: as §4
[31] = test system: Canis familiaris; test: Ex vivo antiplatelet activity was assessed following oral administration at a dose of 1 mg/kg to dogs in the presence of 10 uM of ADP and 1 uM of epinephrine at 480 min; format: functional; settings: Canis lupus familiaris, 8 h; outline: as §1
[32] = test system: Canis familiaris; test: Ex vivo antiplatelet activity was assessed following oral administration at a dose of 1 mg/kg to dogs in the presence of 10 uM of ADP and 1 uM of epinephrine at 20 min; format: functional; settings: Canis lupus familiaris; outline: as §1
[33] = test system: Canis familiaris; test: Ex vivo antiplatelet activity was assessed following oral administration at a dose of 1 mg/kg to dogs in the presence of […] and 1 uM of epinephrine at 0 min; format: functional; settings: Canis lupus familiaris, 0 h; outline: as §1
[34] = test system: Canis familiaris; test: Ex vivo antiplatelet activity was assessed following oral administration at a dose of 1 mg/kg to dogs in the presence of 10 uM of ADP and 1 uM of epinephrine at 200 min; format: functional; settings: Canis lupus familiaris; outline: as §1
[35] = test system: Canis familiaris; test: Ex vivo antiplatelet activity was assessed following oral administration at a dose of 1 mg/kg to dogs in the presence of […] and 1 uM of epinephrine at 250 min; format: functional; settings: Canis lupus familiaris; outline: as §1
[36] = organism: Canis familiaris; test: In vitro concentration required to inhibit the rate of dog platelet aggregation (in platelet rich plasma) by 50% was determined in presence of 10 ug/mL of collagen and 1 uM of epinephrine; format: functional; settings: Canis lupus familiaris; outline: as §2

IC50 [2]: 27 nM
IC50 [3]: 36 nM
IC50 [4]: 40 nM
IC50 [7]: 41 nM
IC50 [9]: 67 nM
IC50 [14]: 23 nM
IC50 [15]: 42 nM
IC50 [26]: 32 nM
IC50 [30]: 32 nM
IC50 [36]: 40 nM
Structure (SMILES): C[C@H](CC(=O)O)NC(=O)CN1CCC[C@@H](CCC2CCNCC2)C1=O
inhibition in vivo at 1 mg/kg [1]: 94%
Platelet count [5]: 322000 µL⁻¹
inhibition in vivo at 1 mg/kg [6]: 93%
inhibition in vivo at 1 mg/kg [8]: 2%
inhibition in vivo at 1 mg/kg [10]: 48%
inhibition in vivo at 1 mg/kg [11]: 81%
inhibition in vivo at 1 mg/kg [12]: 96%
inhibition in vivo at 1 mg/kg [13]: 86%
inhibition in vivo at 1 mg/kg [16]: 3%
inhibition in vivo at 1 mg/kg [17]: 90%
inhibition in vivo at 1 mg/kg [18]: 54%
inhibition in vivo at 1 mg/kg [19]: 67%
inhibition in vivo at 1 mg/kg [20]: 31%
inhibition in vivo at 1 mg/kg [21]: 96%
inhibition in vivo at 1 mg/kg [22]: 78%
inhibition in vivo at 1 mg/kg [23]: 75%
inhibition in vivo at 1 mg/kg [24]: 79%
inhibition in vivo at 1 mg/kg [25]: 91%
inhibition in vivo at 1 mg/kg [27]: 79%
inhibition in vivo at 1 mg/kg [28]: 0%
Delta [29]: -0.5% [middle of 10 runs]
inhibition in vivo at 1 mg/kg [31]: 63%
inhibition in vivo at 1 mg/kg [32]: 50%
inhibition in vivo at 1 mg/kg [33]: 0%
inhibition in vivo at 1 mg/kg [34]: 94%
inhibition in vivo at 1 mg/kg [35]: 72%

IC50 [26]: 7800 nM
Structure (SMILES): C[C@@H](CC(=O)O)NC(=O)CN1CCC[C@@H](CCC2CCNCC2)C1=O

IC50 [26]: 680 nM
Structure (SMILES): CC(=O)N[C@H]1CSSC[C@@H](C(=O)O)NC(=O)[C@H](CC(=O)O)NC(=O)CNC(=O)[C@H](CCCN=C(N)N)NC1=O (Ac-CRGDC-OH; disulfide 1-5)

The next lines start with the compound.

Structure (SMILES): O=C(O)CCNC(=O)CN1CCC[C@@H](CCC2CCNCC2)C1=O
IC50 [26]: 83 nM

Structure (SMILES): O=C(O)CCNC(=O)CNC(=O)CCCC1CCNCC1
IC50 [26]: 8400 nM
